In brackets after ≈: the same amount, converted by molar mass. Like-named read-outs stand apart in the source and are kept apart here.
Tests used:
[1] = Thermogravimetric analysis; format: physicochemical
In short: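 Thermogravimetric analysis of a 5.0 ± 0.5 mg sample in a ceramic pan under nitrogen at 2 bars. The sample was heated from 20°C to 350°C at 10°C/min to obtain the degradation temperature.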

[2] = rats, i.p.; cited from earlier work
A375 cell line = details: cited from earlier work
[3] = Saturation solubility of EAPB0503 in solvents by HPLC; format: physicochemical; details: for solubility: thermodynamic from solid
In short: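 Solvents, including purified water, were saturated with solid test compound and centrifuged at 5000 g for 5 min. The supernatant was quantified by HPLC on a C8 column using acetonitrile/2 mM ammonium formate pH 3 at 0.6 mL/min with a 12 min run. The column was held at 20°C and detection was by UV. Calibration used DMSO standards from 50–1000 μg/mL.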

tubulin polymerization = details: cited from earlier work
[4] = Solubility screening of EAPB0503 in oils; format: physicochemical
In short: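 5 mg of test compound was added to 1 g of pharmaceutical-grade oil ([…], castor, olive, soybean or sesame). Samples were magnetically stirred for 24 h at 20°C and then checked for complete solubilization.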

[5] = cited from earlier work
[6] = cited from earlier work; remark: listed apart in the source

SMILES: CNc1nc2ccccc2n2c(-c3cccc(OC)c3)cnc12 [EAPB0503, 1-[3-methoxyphenyl]-N-methylimidazo [1,2-a] quinoxalin-4-amine]
- Degradation temperature (TGA) [1]: 347 °C
- Degradation temperature onset (TGA) ([1]; onset): 210 °C
- Bioavailability after intraperitoneal administration [2]: 35%
- IC50 (A375 cell line; A375 cell line growth): 0.2 µM
- Fold increase activity compared to EAPB0203 (A375 cell line; in vitro activity, human melanoma cell lines): 9
- Maximum concentration (solubility) ([3]; Purified water): <0.1 mg/mL
- solubility ([3]; dimethyl sulfoxide, organic solvent or mixture): 16.6 mg/mL (≈ 54.5 mM)
- solubility ([3]; dimethylacetamide, organic solvent or mixture): 24.8 mg/mL (≈ 81.5 mM)
- solubility ([3]; phosphate buffered saline, aqueous buffer): < 0.1 mg/mL
- solubility ([3]; purified water, water): < 0.1 mg/mL
- Inhibition of the tubulin polymerization (tubulin polymerization): potent inhibition
- Solubility in Labrafac WL 139 ([4]; Labrafac WL 139): higher than 12 mg/g
- solubility at 24 h ([4]; Labrafac WL 1349 (semi-synthetic oil), oil or lipid, thermodynamic from solid): 12 mg/mL (≈ 39.4 mM)
- Concentration obtainable in vegetable oils ([4]; castor, olive, soybean and sesame oils): ≤ 1000 µg/mL
- Solubilization in vegetable oils ([4]; castor, olive, soybean and sesame oils, 5 mg/mL, room temperature): not complete

SMILES: CC(=O)O[C@@]12CO[C@@H]1C[C@H](O)[C@@]1(C)C(=O)[C@H](O)C3=C(C)[C@@H](OC(=O)[C@H](O)[C@@H](NC(=O)OC(C)(C)C)c4ccccc4)C[C@@](O)([C@@H](OC(=O)c4ccccc4)[C@H]21)C3(C)C [docetaxel]
- Drug loading in LNC ([5]; encapsulated in LNC): 2 mg/mL

SMILES: COc1cc([C@@H]2c3cc4c(cc3[C@@H](O[C@@H]3O[C@@H]5CO[C@@H](C)O[C@H]5[C@H](O)[C@H]3O)[C@H]3COC(=O)[C@H]23)OCO4)cc(OC)c1O [etoposide]
- Drug efficiency (encapsulation) in LNC ([5]; formulated in LNC): 56.7 ± 21.3%
- Drug loading in LNC ([5]; formulated in LNC): 6.5 ± 3.0 mg/g
- Water solubility [6]: 0.978 mg/mL

SMILES: CC(=O)O[C@H]1C(=O)[C@@]2(C)[C@H]([C@H](OC(=O)c3ccccc3)[C@]3(O)C[C@H](OC(=O)[C@H](O)[C@@H](NC(=O)c4ccccc4)c4ccccc4)C(C)=C1C3(C)C)[C@]1(OC(C)=O)CO[C@@H]1C[C@@H]2O [paclitaxel]
- Drug loading in LNC ([5]; encapsulated in LNC): 4 mg/mL
